An excerpt weighted towards active compounds, which were near 4.6% of everything screened.
PolyA inhibitor: yeast polyadenylation inhibition | activity score, % at 12 µM | 300,000 tested, 0.02% active | S. cerevisiae SKY197-pL101 polyadenylation reporter, beta-gal luminescence; efflux-impaired pdr1/pdr3 knockout yeast; score 100 = 6 SD above DMSO | AID 1875;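 active means lowest replicate activity score at least 50, where 100 means six control SD above control mean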;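 further: yeast exposed to compound for 9 h at 30 °C; higher score means more reporter readthrough which indicates perturbed polyadenylation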
NLRP3 yeast inh: NALP3 inhibition in yeast | Yeast reconstituted NLRP3/ASC/caspase-1, beta-gal luminescence, 24 h | inhibition, % at 10 µM | 330,000 tested, 0.39% active;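 active means inhibition of 50% or more; inactive means inhibition below 50%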;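 further: plate controls were induced DMSO wells for no effect and uninduced yeast grown without galactose for full effect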
NALP1 inh: inhibitors of NALP1 inflammasome in yeast; S. cerevisiae NALP1/ASC/caspase-1 growth, X-gal OD620, 72 h; inhibition, % at 10 µM; 280,000 tested, 0.61% active; in the data active means inhibition mostly above about 24%, no sharp cut-off; inactive means mostly below about 32%
Arrestin-AP2 inh: human beta-arrestin and AP2 interaction inhibition; 340,000 tested, 0.31% active; FITC-arrestin peptide / GST-AP2 beads, flow cytometry; AP2 beta2 appendage carries R879A mutation; inhibition, % at 10 µM;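 active means inhibition above a set limit, near 3 SD of compounds lacking own fluorescence, cut at about 54% in these data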;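 further: plate controls were DMSO wells for no effect and 5 µM unlabelled arrestin peptide for full effect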
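test system = AP2 appendage R879A on GSH beads | buffer or medium = PBS plus Tween 20 (0.05%) and BSA (0.1%) | incubation = 12 min plus 1 h, RT | detection = bead flow cytometry, FITC channel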
ALR inh: inhibitors of human sulfhydryl oxidase ALR. P55789. purified ALR, DTT oxidation, H2O2 HRP-luminol luminescence. inhibition, % (concentration not given with the values). 290,000 tested, 3.8% active. AID 485317;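 active means mean replicate inhibition above about 79%, with every replicate also reaching it, limit read from the data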
Target sequence (P55789 whole entry, looked up): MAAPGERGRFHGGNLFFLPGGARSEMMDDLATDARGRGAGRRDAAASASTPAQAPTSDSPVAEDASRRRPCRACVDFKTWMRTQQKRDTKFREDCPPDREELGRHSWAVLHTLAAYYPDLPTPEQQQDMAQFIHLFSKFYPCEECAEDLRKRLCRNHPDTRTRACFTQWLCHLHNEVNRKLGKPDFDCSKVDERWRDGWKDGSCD
DSG3 Ab inh: blocks pemphigus antibody binding to human desmoglein-3 | DSG3-coupled beads, scFv-anti-DSG3-GFP binding, flow cytometry; active compounds read low | binding (percent of control), % at 10 µM | AID 588358 | 310,000 tested, 0.48% active;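 active means binding more than 3 SD below its plate's average and above zero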;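 further: hits lower antibody fragment binding to DSG3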
Starred values were filed as active, the others as inactive; . = not tested or not shown.

SMILES | PolyA inhibitor | NLRP3 yeast inh | NALP1 inh | Arrestin-AP2 inh | ALR inh | DSG3 Ab inh
Cc1cc(Nc2ccccc2Cl)c2ccccc2n1 | 4.1 | 15.8 | . | 7.5 | . | 91.5
O=C(CSc1nnc(CNC(=O)c2ccccc2)o1)Nc1ccc2c(c1)OCCO2 | 2.7 | 7.6 | 11.3 | -5.6 | 98.4* | 108.3
c1ccc(-c2cc3c(ccc4nonc43)nn2)cc1 | -8.6 | -2.3 | 2.0 | 3.1 | -7.9 | .
O=C(CSc1ncc(S(=O)(=O)c2ccccc2)c(=O)[nH]1)Nc1ccccc1Cl | -7.6 | 7.5 | . | 12.8 | 78.4* | 91.1
O=C(CSc1ccc(-c2ccccc2)nn1)Nc1ccc2c(c1)OCCO2 | 7.1 | 24.4 | 33.7 | -0.7 | -16.3 | .
COc1cc(/C=N/NC(=O)c2nnn(-c3nonc3N)c2C)ccc1OCc1ccc(Cl)cc1 | . | . | . | . | . | 95.4
COCCCNC(=O)c1c(N)n(/N=C/c2cccs2)c2nc3ccccc3nc12 | 11.4 | 5.9 | 6.1 | 26.6 | -8.7 | 79.0*
COc1ccc(C(=O)CSc2[nH]c(=O)cc(C(F)(F)F)c2C#N)cc1 | 16.1 | -0.3 | 22.9 | -3.3 | 98.5* | 101.8
O=C(NCc1cccnc1)c1ccc(COc2ccccc2Br)cc1 | -12.0 | 38.2 | 27.4 | 6.9 | -1.4 | 110.6
Cc1ccc2c(CC(=O)NNC(=O)c3ccccc3)coc2c1 | -0.6 | 16.3 | 19.7 | 3.5 | -1.0 | 111.3
C/C=C1\NC(=O)[C@H](C)NC(=O)[C@@H](NC(=O)[C@@H](Cc2ccc(O)cc2)NC(=O)[C@@H](NC(=O)/C(C)=C/C)C(C)C)[C@@H](C)OC(=O)[C@H](CCCCc2ccc(O)cc2)NC(=O)[C@@H](CCC(=O)O)NC1=O | . | 6.5 | . | -11.1 | . | 208.7
CCOC(=O)C1=C(COC(=O)c2cc(S(=O)(=O)N3CCOCC3)ccc2F)NC(=O)NC1C (configuration not stated) | . | . | . | 25.1 | . | 104.2
Cn1c(-c2ccccc2)cnc1SCC(=O)N1CCCc2ccccc21 | 11.6 | 9.2 | 17.6 | -25.0 | 6.5 | 107.9
CCN(CC(=O)Nc1ccccc1OC)C(=O)c1ccc(NS(=O)(=O)c2ccc(C(C)=O)cc2)cc1 | 7.6 | 15.6 | 43.6* | -19.5 | -3.9 | 111.0
COCCCNC(=S)NNC(=S)Nc1cccc(Cl)c1 | -8.7 | 36.5 | 1.7 | 4.3 | 78.4* | 90.2
O=C(N/N=C/c1ccncc1)c1cccc(N/N=C/c2ccncc2)c1 | 16.9 | -13.9 | 5.3 | 5.2 | 96.5* | 102.6
O=C(CN1C(=O)C2CC=CCC2C1=O)Nc1nc2ccc(F)cc2s1 (configuration not stated) | -1.7 | 3.1 | -1.1 | 35.4 | 98.3* | 99.6
COc1ccc(NC(=O)CSc2nc3c(cc2C#N)CN(C)CC3)cc1 | 0.4 | 18.7 | . | 14.8 | 97.2* | 99.3
CCCCN(C(=O)c1ccc(S(=O)(=O)N2CCCCC2)cc1)C1CCS(=O)(=O)C1 (configuration not stated) | -7.3 | 2.4 | . | -7.7 | . | 90.9
CC(C)c1ccc(NC(=O)CN2C(=O)COc3ccc(S(=O)(=O)N4CCOCC4)cc32)cc1 | 12.7 | 5.4 | -30.8 | -11.3 | 2.0 | 74.2*
COc1ccccc1NC(=O)N(C)C[C@@H]1OCc2cnnn2CCCC(=O)N([C@H](C)CO)C[C@H]1C | . | . | . | . | . | 97.6
CCOC(=O)C1=C(C)NC2=C(C(=O)CC(C)(C)C2)C1c1ccc(N(C)C)cc1 (configuration not stated) | 1.7 | 8.2 | -1.1 | 0.1 | 65.6 | 98.9
CC(=O)N(c1c(C)n(C)n(-c2ccccc2)c1=O)C1(C(=O)NC2CCCCC2)CCCCC1 | 11.5 | -0.4 | -1.1 | 17.3 | -11.6 | .
N#Cc1cccc(C#N)c1NCC1CCCO1 (configuration not stated) | 16.5 | -1.6 | 20.6 | 7.9 | 3.4 | 98.8
CC(C)[C@H](NC(=O)c1ccco1)C(=O)OCC(=O)c1ccc2c(c1)NC(=O)CO2 | -6.3 | 8.1 | -2.0 | -3.6 | 99.6* | 107.0
SMILES | PolyA inhibitor | NLRP3 yeast inh | NALP1 inh | Arrestin-AP2 inh | ALR inh | DSG3 Ab inh
Cc1nnc(Nc2ccc3c(c2)OCO3)c2ccccc12 | -5.2 | 15.3 | 2.8 | 6.4 | 88.2* | 109.4
COc1ccc2oc(C(=O)OCC(=O)Nc3ccc(C)c(S(=O)(=O)N4CCOCC4)c3)c(C)c2c1 | . | . | . | . | . | 101.0
CSc1ccc(/C=N/N(C)S(=O)(=O)c2ccc(C)cc2)cc1 | 15.8 | 41.6 | 7.7 | 15.1 | -3.1 | 92.6
Clc1ccc(-c2cn3c(n2)SCC3)cc1 | -14.2 | 47.4 | 13.9 | 22.7 | 22.8 | 96.3
CCN(CCCNC(=O)CNC(=O)Cn1cnc2ccccc2c1=O)c1ccccc1 | . | 4.7 | -2.0 | -2.7 | 98.0* | 115.4
O=[N+]([O-])c1ccc(N=Nc2ncc[nH]2)cc1 | -5.9 | 45.4 | 3.8 | 4.5 | 32.1 | 90.6
CCOC(=O)Cc1cc(=O)n2[nH]cc(-c3ccc(Cl)cc3)c2n1 | -1.9 | -1.4 | -8.3 | 17.7 | 98.6* | 101.2
CCN(CC)c1ccc(NC(=O)COC(=O)C23CCC(=O)N2c2ccccc2S3)cc1 (configuration not stated) | -12.7 | 9.4 | 37.7 | 12.4 | 96.8* | .
O=C1c2ccccc2NC(c2ccc(-c3cccc([N+](=O)[O-])c3)o2)N1O (configuration not stated) | 14.2 | 0.0 | 23.1 | 39.8 | 89.6* | 104.7
Fc1cc2[nH]c(=S)[nH]c2c(Br)c1N1CCSCC1 | -19.7 | 12.9 | -15.4 | -13.9 | 8.9 | 97.2
CCNc1nnc(SCC(=O)N2c3ccccc3NC(=O)CC2C)s1 (configuration not stated) | . | 19.2 | . | 17.2 | . | 105.5
C[C@@H]1CN([C@@H](C)CO)S(=O)(=O)c2ccc(Br)cc2O[C@H]1CN(C)Cc1ccc(-c2ccccc2)cc1 | . | . | . | . | . | 99.9
Cc1[nH]n(-c2ccccc2)c(=O)c1C(C[N+](=O)[O-])c1ccc(F)cc1 (configuration not stated) | -66.8 | 30.8 | 108.8* | -0.2 | . | 105.1
O=C(N/C(=C\c1ccc(Br)cc1)C(=O)N1CCOCC1)c1ccc([N+](=O)[O-])cc1 | 12.9 | 29.8 | 7.7 | -4.7 | -5.8 | 113.5
Cc1cc(Nc2ccc(Cl)cc2)n(-c2ccccc2)n1 | -11.2 | 20.3 | 2.8 | 0.1 | 98.2* | 103.8
CCOC(=O)c1c(COc2ccccc2)oc2ccc(O)cc12 | -16.9 | 23.4 | 20.4 | . | 10.1 | .
C=CCNC(=S)NN(c1ccccc1)c1ccccc1 | -12.2 | 7.8 | -4.2 | -6.3 | 62.8 | 99.3
NC(=O)c1ccsc1NC(=O)COC(=O)c1cnccn1 | . | 14.8 | . | -2.1 | 9.2 | 80.1*
Nc1nc(N2CCN(c3ccccc3)CC2)n[nH]1 | 8.8 | -1.4 | 9.2 | 42.3 | 99.7* | 104.5
N#Cc1c(N)sc2c1CCCCCC2 | -10.5 | 3.8 | -11.0 | 0.0 | 98.7* | 98.7
CCC(CC)C(=O)N(c1ccc(F)cc1)C1C=CS(=O)(=O)C1 (configuration not stated) | -5.2 | 2.7 | 31.9 | -7.4 | -1.8 | 82.9*
CSc1nnc2n(-c3ccccc3)c(=O)c3c4c(sc3n12)CCC4 | . | 14.5 | 1.3 | -4.7 | 1.8 | 110.0
CCOC(CCNC(=O)c1cn(CC(C)C)c(=O)c2c1c1ccccc1n2C)OCC | -12.0 | 2.7 | 8.6 | -2.5 | -1.0 | 90.1

Assay outcomes as filed in PubChem BioAssay.
